Data set [1] is described as follows: folding enthalpy; higher = less favourable; fluorescence melt of hairpins on a sequencing array, two-state fit. Conditions: sodium 0.088 M. An outline of the steps: (§1)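 Library hairpins on a sequenced MiSeq flow cell carried annealed Cy3 and quencher oligos, and their Cy3 fluorescence was imaged in 50 mM Na-HEPES pH 8.0 with 25 mM NaCl, in 2.5 °C steps up to 60 °C. Signals were normalised to Cy3 before quenching and to control constructs. Melting temperature and folding enthalpy were obtained from bootstrapped two-state fits, combined by inverse-variance weighting across four replicates, and the fitted temperatures were then raised by 9.35 °C to match UV melts.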

The nature of data set [2]: melting temperature; fluorescence melt of hairpins on a sequencing array, two-state fit, raised by 9.35 °C to match UV melts. Conditions: sodium 0.088 M. Put shortly:
as §1

For the sequence GTCCCCCCGAAAGGGGAC (((..(((....)))))), the folding enthalpy in data set [1] was -16.9 kcal/mol. Further, in data set [2], the Tm was 59.5 °C.
As to GATCCGGAACCGGATC ((((((....)))))), the folding enthalpy in data set [1] was -39.9 kcal/mol. For the same sequence, the Tm in data set [2] came out at 62.5 °C.
Taken in the same sequence, the figures for GCTCTAGGAAACTAGAGC (((((((....))))))) were -44.6 kcal/mol and 60.1 °C.
For GGGCTCGAAAGAGCGCCC ((((((....)))..))), in that order: -10.7 kcal/mol and 56.6 °C.
Taken in the same sequence, the figures for GCGCTCCGAAAGGATCGC (((.(((....))).))) were -41 kcal/mol and 59.2 °C.
Take GCGAGACATCGC ((((....)))): in data set [1], the folding enthalpy was -8 kcal/mol. In addition, the Tm in data set [2] was found to be 55.1 °C.
For GCGCCGCGAAAGCCGGGC ((.(.((....)).).)), in that order: -15.8 kcal/mol and 55.3 °C.
With GCAGTACGAAAGTATTGC (((.(((....))).))), in data set [1], the folding enthalpy is -45.2 kcal/mol. Also, the Tm in data set [2] worked out at 52.8 °C.
GTCAGATCGAAAGATGAC (((..(((....)))))): the folding enthalpy in data set [1] was -22.2 kcal/mol. For the same sequence, the Tm in data set [2] came to 38.1 °C.
Taken in the same sequence, the figures for GCGTGGAAACGC ((((....)))) were -30.1 kcal/mol and 58.8 °C.
For GCTCGACGAAAGTCTAGC (((.(((....))).))), in that order: -41.8 kcal/mol and 49.6 °C.
For GGCAGTCGAAAGACAGCC (((.(((....))).))), in that order: -38.9 kcal/mol and 61.8 °C.
As for GGGACAGGAAACTGCCCC (((.(((....))).))), the folding enthalpy in data set [1] is -35.2 kcal/mol. Also, the Tm in data set [2] stood at 50.8 °C.
For the sequence GTCGTGAAAACGAC (((((....))))), in data set [1], the folding enthalpy was -30.5 kcal/mol. The Tm in data set [2] turned out to be 60.8 °C.
Taken in the same sequence, the figures for GCCCTTGCGAAAGCAGGC (((..(((....)))))) were -14.7 kcal/mol and 43.8 °C.
Taken in the same sequence, the figures for GCTTTCGGAAACGAAAGC (((((((....))))))) were -43.1 kcal/mol and 68 °C.
For GATCCGGGCGCGGATC ((((((....)))))), in that order: -39 kcal/mol and 59.8 °C.
GATCCTGCTGAGGATC ((((((....)))))): the folding enthalpy in data set [1] is -52.2 kcal/mol. In data set [2], the Tm was 51.4 °C.
Taken in the same sequence, the figures for GCGGTAGCGAAAGCTCGC (((..(((....)))))) were -15.5 kcal/mol and 52.8 °C.
Taken in the same sequence, the figures for GATCATAACAATGATC ((((((....)))))) were -32.1 kcal/mol and 47 °C.
Taken in the same sequence, the figures for GTCGGTACGAAAGTAGAC (((..(((....)))))) were -10.7 kcal/mol and 31.9 °C.
Regarding GATCGGTGGCCGATC ((((((...)))))), in data set [1], the folding enthalpy is -33.8 kcal/mol. Besides, the Tm in data set [2] came out at 55.9 °C.
For GCCACGCGAAAGCGATGC ((..(((....)))..)), in that order: -12.7 kcal/mol and 43.3 °C.
For GCATGGCGAAAGCCGGGC ((..(((....)))..)), in that order: -17.7 kcal/mol and 60.4 °C.
As for GGAGACGAAAGTCCTTCC ((((((....)))..))), the folding enthalpy in data set [1] is -21.1 kcal/mol. In addition, in data set [2], the Tm was 42.6 °C.
GCTTCAACGAAAGTTAGC (((..(((....)))))): in data set [1], the folding enthalpy is -18.7 kcal/mol. For the same sequence, the Tm in data set [2] worked out at 30.9 °C.
For GGTTTGGGAAACTAAGCC ((.((.(....).)).)), in that order: -13.6 kcal/mol and 30.2 °C.
Taken in the same sequence, the figures for GGTTACGGAAACATAACC (((((.(....).))))) were -17 kcal/mol and 35.8 °C.
In the case of GCGTCTATACGC ((((....)))), the folding enthalpy in data set [1] was -25 kcal/mol. Besides, in data set [2], the Tm is 54.6 °C.
As for GGCCGGGGAAACCCGACC ((.((((....)))).)), the folding enthalpy in data set [1] was -34.5 kcal/mol. Moreover, the Tm in data set [2] stood at 57.2 °C.
Taken in the same sequence, the figures for GTATTCGAAAGAATTTAC ((((((....)))..))) were -12.2 kcal/mol and 27.5 °C.
For GATCGTAGTCACGATC ((((((....)))))), in that order: -36.1 kcal/mol and 54.1 °C.
For GTGTGGGGAAACTCACAC (((((.(....).))))), in that order: -36.3 kcal/mol and 52.3 °C.
As to CGTCTCCGGAAACGGACG (((..(((....)))))), the folding enthalpy in data set [1] is -14.7 kcal/mol. Further, the Tm in data set [2] amounted to 37.8 °C.
For GAATGGGAAACCATTC ((((((....)))))), in that order: -37.9 kcal/mol and 51.7 °C.
For the sequence GACGTTGGAAACAGCGTC ((((.((....)).)))), in data set [1], the folding enthalpy was -39.6 kcal/mol. Also, the Tm in data set [2] was found to be 52.1 °C.
For GAGCTGGAAACAGCTC ((((((....)))))), in that order: -26 kcal/mol and 67.6 °C.

The values are drawn from the array DNA melting data of Ke et al. (doi:10.1101/2024.01.08.574731).
